Source: PubChem BioAssay (several laboratories)
MC4R antagonist – blocks human MC4R cAMP signaling. P32245. MC4R-expressing cells, MTII-stimulated cAMP, LANCE TR-FRET. inhibition, % at 6.5 µM. 360,000 tested, 0.48% active. AID 540295;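 active = inhibition above its plate's cutoff, the mean of tested wells on that plate plus 3 SD, cut at about 29% in these data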
Target sequence (P32245 whole entry, looked up): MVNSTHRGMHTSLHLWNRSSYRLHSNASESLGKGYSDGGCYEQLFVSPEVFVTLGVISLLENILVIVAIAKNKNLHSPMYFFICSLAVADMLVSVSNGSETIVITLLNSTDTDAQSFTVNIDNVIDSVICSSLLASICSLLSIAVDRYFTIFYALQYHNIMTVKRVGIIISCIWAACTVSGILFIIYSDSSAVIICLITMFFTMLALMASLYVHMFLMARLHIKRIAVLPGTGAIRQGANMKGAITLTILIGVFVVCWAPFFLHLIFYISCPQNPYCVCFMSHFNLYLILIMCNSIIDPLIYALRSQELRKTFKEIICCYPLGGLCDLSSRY
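Material: human MC4R-expressing U2OS cells. Probe or stimulus: Melanotan II challenge. Dosing: 6.5 µM single dose. Times: 30-min compound, 1-h challenge, 1-h detection, room temperature. Technique: TR-FRET with Eu-cAMP and labeled anti-cAMP, 671 nm. Replication: singlicate.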
Granule exo inh – lytic granule exocytosis inhibition; TALL-104 LAMP-1 surface exposure, flow cytometry; cells stimulated with thapsigargin and PMA; inhibition, % at 10 µM; 360,000 tested, 0.66% active; AID 651702;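 active = inhibition above about 55%, limit read from the data; inconclusive = no clear call, values can overlap the other calls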
MC4R ag barr – activates human MC4R beta-arrestin recruitment | P32245 | U2OS MC4R beta-arrestin complementation, luminescence; percent of melanotan II response, DMSO zero | activation, % at 8.9 µM | 360,000 tested, 0.98% active | AID 540308;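 active = activation above a per-plate cutoff, the mean activation of sample wells on that plate plus 3 SD, cut at about 8% in these data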
Myeloid diff 2 – myeloid differentiation induction; ER-HoxA9 myeloid progenitors, lysozyme-GFP differentiation, flow cytometry; calls only at 10 µM; 360,000 tested, 1% active; AID 624256;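 active = normalized GFP-positive differentiation at or above the plate's own cutoff, the solvent-only control mean plus 3 SD; inconclusive = no clear call, values can overlap the other calls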;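 also: cells exposed to compound for four days before flow analysis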
EBI2 block – EBI2 (human) antagonism | inhibition, % at 5 µM | P32249 | EBI2 beta-arrestin recruitment, luminescence, 7a,25-OHC stimulated | 360,000 tested, 0.81% active; in the data active = inhibition above about 38%;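 also: enzyme fragment complementation signal reports receptor beta-arrestin coupling in cells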
Target sequence (P32249 whole entry, looked up, the tested form may be a part): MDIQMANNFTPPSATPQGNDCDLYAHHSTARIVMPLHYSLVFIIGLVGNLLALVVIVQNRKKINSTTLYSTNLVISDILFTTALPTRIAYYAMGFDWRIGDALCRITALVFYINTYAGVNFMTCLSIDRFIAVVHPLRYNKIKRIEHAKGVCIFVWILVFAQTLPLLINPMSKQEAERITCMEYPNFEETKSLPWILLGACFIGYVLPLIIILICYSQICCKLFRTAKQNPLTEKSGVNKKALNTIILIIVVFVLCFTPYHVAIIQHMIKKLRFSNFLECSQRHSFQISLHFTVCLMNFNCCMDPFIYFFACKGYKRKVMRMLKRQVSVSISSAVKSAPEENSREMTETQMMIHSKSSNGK
cAMP nonselect – U2OS forskolin cAMP inhibition counter-screen. shares compounds with MC4R antagonist. parental U2OS, LANCE TR-FRET. inhibition, % at 6.5 µM. 1,600 tested, 26% active;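 active = mean inhibition over triplicates above the low-control well mean plus 3 SD, set per campaign, cut at about 13% in these data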;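 also: signal is single emission at 671 nm which falls as cellular cAMP rises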
MC4R cAMP antag – human MC4R cAMP antagonism confirmation; shares compounds with MC4R antagonist; MC4R-expressing cells, MTII-stimulated cAMP, TR-FRET; inhibition, % at 6.5 µM; 1,600 tested, 27% active; in the data active = inhibition above about 29%
Of the large screens only hits and unclear results are named; the others gave an inactive call (follow-up assays come after a bar, where shown). Only some compounds are listed: those with a hit (about 3.7% of all), similar ones and a draw of the others.

O=C(CSc1nnc(-c2ccc(Br)cc2)o1)Nc1cccc(C(=O)O)c1	none
CCOCc1nc(N)nc(N)c1-c1cccc(Cl)c1	MC4R antagonist 31.1, Myeloid diff 2 inconclusive | cAMP nonselect inactive | MC4R cAMP antag inactive
CC(C)C(=O)N1CCC1(C)C(=O)Nc1cc(-c2ccccc2)nn1C (centres undefined)	none
COc1ccc(CN2C(=O)c3ccccc3C2C(=O)NC2CCCC(C)C2C)c(OC)c1 (centres undefined)	none
Cc1cc(C)n(C(=O)Cn2nc([N+](=O)[O-])c(Br)c2C)n1	none
Cc1ccc(Sc2ccc(NC(=O)c3ccc(S(C)(=O)=O)cc3Cl)cc2)cc1	MC4R antagonist 108 | cAMP nonselect 125 | MC4R cAMP antag active
CCN(CC)CCNC(=O)c1cc(-c2ccc(Br)s2)nc2ccccc12	MC4R antagonist 33 | cAMP nonselect inactive | MC4R cAMP antag inactive
COc1cccc(CNC(=O)c2cc3c(C)nc4ccccc4c3o2)c1	none
N#C/C(=C/c1ccc(N2CCOCC2)o1)C(=O)NC1CCCCC1	none
O=C(CSc1ncnc2ccccc12)Nc1ccc2c(c1)OCCO2	none
CCOc1cc(N2CCOCC2)c(OCC)cc1NCC(=O)N1CCN(Cc2ccccc2)CC1	MC4R antagonist 29 | cAMP nonselect inactive | MC4R cAMP antag inactive
COc1ccc(S(=O)(=O)Nc2cc3c4c(c2)CCN4C(=O)CC3)cc1C	none
O=C(CCCc1nc2ccccc2s1)NCc1cccnc1	MC4R antagonist 29 | cAMP nonselect inactive | MC4R cAMP antag inactive
CC1(C(=O)Nc2ccc(Cl)cc2)Cc2c(-c3cccc(C(F)(F)F)c3)ccnc2O1 (centres undefined)	none
CC(OC(=O)c1cccc(N2C(=O)c3ccccc3C2=O)c1)C(=O)Nc1ccc(N(C)C)cc1 (centres undefined)	MC4R antagonist 33 | cAMP nonselect inactive | MC4R cAMP antag inactive
O=C1/C(=C\c2ccc(Cl)c(Cl)c2)CN(C(=O)CCN2CCOCC2)C/C1=C/c1ccc(Cl)c(Cl)c1	MC4R antagonist 36.8, Granule exo inh 65.3, EBI2 block 89.6 (no result: Myeloid diff 2) | cAMP nonselect 25.8 | MC4R cAMP antag 30.6
O=C(Nc1nc2ccccc2[nH]1)c1ccc(Cl)c(S(=O)(=O)N2CCCC2)c1	MC4R antagonist 29.0 | cAMP nonselect inactive | MC4R cAMP antag inactive
O=C(CS(=O)c1ccc(Br)cc1)N1CCOCC1 (centres undefined)	none
O=C(NCC1CCCO1)C(Cc1ccccc1)N1C(=O)C2C3C=CC(C4CC34)C2C1=O (centres undefined)	none
CCOCCCNC(=O)c1cc(-c2ccc(Br)s2)nc2ccccc12	MC4R antagonist 37 | cAMP nonselect 33 | MC4R cAMP antag 63
O=C(O)c1cnn(-c2nc(-c3ccc(F)cc3)cs2)c1C(F)(F)F	MC4R antagonist 32 | cAMP nonselect inactive | MC4R cAMP antag inactive
CC1(C(=O)Nc2ccc3c(c2)OCCO3)CSCC(=O)N1CCc1ccccc1F (centres undefined)	none (no result: MC4R antagonist, MC4R ag barr)
O=C(Nc1cccc([N+](=O)[O-])c1)Nc1cccc([N+](=O)[O-])c1	MC4R antagonist 34.0 | cAMP nonselect inactive | MC4R cAMP antag inactive
CC1=NN(c2ccccc2)C(=O)/C1=C\c1cn(-c2ccccc2)nc1C	MC4R antagonist 28.5 | cAMP nonselect inactive | MC4R cAMP antag inactive
C=CCOc1cccc(NC(=O)c2ccccc2SC)c1	none
CCc1nn(C(CC)C(=O)NCc2cccc(OC)c2)c(=O)c2cc3occc3n12 (centres undefined)	none
CS(=O)(=O)c1ccc(C(=O)Nc2nc(-c3ccco3)c(-c3ccco3)s2)cc1	none
CC(=O)c1cccc(CN2CCN(C3CCCC3)C(CCO)C2)c1 (centres undefined)	MC4R antagonist 29 | cAMP nonselect inactive | MC4R cAMP antag inactive
CC[C@]12c3[nH]c4cc(CCC(=O)N(C)C)ccc4c3CCN1C(=O)[C@@H](CC(=O)NCCc1ccccn1)C[C@@H]2C(=O)N1CCN(C(=O)C2CC2)CC1	none
CC1(C(=O)NS(=O)(=O)c2ccc(C#N)cc2)CCN1C(=O)C1(c2ccccc2)CC1 (centres undefined)	none
COc1ccc(OC)c(C2C(C(=O)Nc3nc4ccccc4s3)=C(C)NC3=C2C(=O)CCC3)c1 (centres undefined)	MC4R antagonist 33 | cAMP nonselect inactive | MC4R cAMP antag 43
CCN(c1ccccc1)S(=O)(=O)c1ccc(OC)c(NC(=O)Cn2cnc3c2c(=O)n(C)c(=O)n3C)c1	MC4R antagonist 41.4 | cAMP nonselect inactive | MC4R cAMP antag inactive
Cc1cccc(C)c1NC(=O)CCCSc1nnc(N)s1	MC4R antagonist 33 | cAMP nonselect inactive | MC4R cAMP antag inactive
Cc1ccccc1-c1n[nH]c(=S)o1	MC4R antagonist 41.8 | cAMP nonselect 24.8 | MC4R cAMP antag 47.1
N#Cc1ccc(CN2CCN(C(=O)CNS(=O)(=O)c3ccc4c(c3)OCCCO4)CC2)cc1	none
CCOP(=O)(OCC)C(NC(=O)Nc1cccc(Cl)c1)c1ccccc1 (centres undefined)	MC4R antagonist 30 | cAMP nonselect inactive | MC4R cAMP antag inactive
O=C(NCc1ccco1)C(c1ccccc1)N(C(=O)Cc1cccs1)c1cccnc1 (centres undefined)	MC4R antagonist 29.5 | cAMP nonselect inactive | MC4R cAMP antag inactive
CS(=O)(=O)c1nc(-c2ccc(Br)cc2)cc(-c2ccccc2)c1C#N	MC4R antagonist 43.1, Myeloid diff 2 inconclusive, EBI2 block 81.1 | cAMP nonselect 24.6 | MC4R cAMP antag 65.0
O=C(NCCOc1ccccc1Cl)c1ncn[nH]1	MC4R antagonist 30.1 | cAMP nonselect inactive | MC4R cAMP antag inactive
Cc1ccc(NC(=O)C(=O)NCC2CCCO2)cc1C (centres undefined)	MC4R antagonist 35.6 | cAMP nonselect inactive | MC4R cAMP antag inactive
Cc1cnc(CNC(=O)c2csc([C@@H]3O[C@H](CO)[C@H](O)[C@H](O)[C@H]3O)n2)cn1	none
CC(C)CCn1nc(C(=O)Nc2nc3c(s2)CCCC3)c2ccccc2c1=O	MC4R antagonist 33 | cAMP nonselect inactive | MC4R cAMP antag inactive
Cc1cc(OCC(=O)Nc2c(C(C)C)cccc2C(C)C)no1	none
CC1(C(=O)NCc2ccccc2)CSCC(=O)N1Cc1cccs1 (centres undefined)	none (no result: MC4R antagonist, MC4R ag barr)
C=C1c2cc3c(cc2NC(=S)N1Cc1ccccc1)OCO3	none
C#CCOCCOCCOCCNc1nc(N2CCN(C(=O)CCCCCCCCCCNC(=O)[C@H]([C@@H](C)CC)n3cc(CCCCN=C(N)N)nn3)CC2)nc(N2CCN(C(=O)CCCCCCCCCCNC(=O)[C@@H]([C@H](C)O)n3cc(C)nn3)CC2)n1	MC4R antagonist 38.0 | cAMP nonselect 19.5 | MC4R cAMP antag 55.2
COC(=O)c1sc(N)c(C(=O)OC)c1COC(=O)CNS(=O)(=O)c1ccc(C)c(C)c1	MC4R antagonist 32 | cAMP nonselect inactive | MC4R cAMP antag inactive
C/C(=N\OCC(=O)NCC(F)(F)F)c1cc2ccccc2o1	none
COc1ccc(C(CC(=O)c2ccc(C)cc2)C(C#N)C#N)cc1OC (centres undefined)	MC4R antagonist 29.6 | cAMP nonselect inactive | MC4R cAMP antag inactive
CCOC(=O)C1CCCN(C(=O)Cn2sc3nc(C)cc(C)c3c2=O)C1 (centres undefined)	MC4R antagonist 42, Granule exo inh 84, Myeloid diff 2 inconclusive | cAMP nonselect inactive | MC4R cAMP antag 30
